Measured values as given in ChEMBL document CHEMBL2203264, “Optimization of imidazo[4,5-b]pyridine-based kinase inhibitors: identification of a dual FLT3/Aurora kinase inhibitor as an orally bioavailable preclinical development candidate for the treatment of acute myeloid leukemia” (J Med Chem, 2012).
pIC50, pKd: −log10 of the molar value.

Assays:
[1] = Metabolic stability in human liver microsomes assessed as parent compound metabolism after 30 mins by LC-MS analysis; assay type: ADME, Microsome; conditions: read-out: Drug metabolism
How it was run: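 Test compound at 10 μM with pooled mixed-gender human liver microsomes (1 mg/mL protein), NADPH 1 mM, UDPGA 2.5 mM and MgCl2 3 mM in 10 mM PBS at 37 °C for 0 and 30 min. Controls omit NADPH/UDPGA. Compound remaining measured by LC–MS; reported as percent of parent metabolized at 30 min.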

SW-620 = experiment: cells; conditions: Homo sapiens, SW-620, 72 h
[2] = Metabolic stability in mouse liver microsomes assessed as parent compound metabolism after 30 mins by LC-MS analysis; assay type: ADME, Microsome; conditions: read-out: Drug metabolism
How it was run: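 Male CD1 mouse liver microsomes (1 mg/mL protein) incubated with 10 μM compound plus NADPH 1 mM, UDPGA 2.5 mM and MgCl2 3 mM in 10 mM PBS at 37 °C for 0 and 30 min. NADPH/UDPGA-free controls included. LC–MS quantitation of remaining compound; reported as percent parent metabolized after 30 min.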

Aurora kinase A = molecular target: T1, Aurora kinase A (Homo sapiens, UniProt O14965); experiment: Inhibition of GST-tagged human Aurora A kinase expressed in baculovirus system
T1 sequence (O14965 whole entry): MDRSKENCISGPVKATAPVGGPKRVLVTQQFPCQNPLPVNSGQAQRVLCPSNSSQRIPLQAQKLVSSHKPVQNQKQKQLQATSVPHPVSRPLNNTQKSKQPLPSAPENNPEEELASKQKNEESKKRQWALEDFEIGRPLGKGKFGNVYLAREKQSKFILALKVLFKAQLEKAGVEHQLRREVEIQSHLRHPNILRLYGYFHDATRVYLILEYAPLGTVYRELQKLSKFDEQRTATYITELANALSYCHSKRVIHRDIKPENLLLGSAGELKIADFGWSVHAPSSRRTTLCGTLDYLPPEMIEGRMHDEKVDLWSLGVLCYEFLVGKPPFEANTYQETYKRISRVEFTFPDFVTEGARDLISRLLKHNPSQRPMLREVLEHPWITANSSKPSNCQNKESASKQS

hERG (KCNH2) = hERG (KCNH2) (Homo sapiens, UniProt Q12809); experiment: Inhibition of human ERG at 10 uM by cell-based electrophysiology assay
[3] = Binding affinity to FLT3 ITD mutant
[4] = molecular target: T2, Receptor-type tyrosine-protein kinase FLT3 (Homo sapiens, UniProt P36888)
T2 sequence (P36888 whole entry): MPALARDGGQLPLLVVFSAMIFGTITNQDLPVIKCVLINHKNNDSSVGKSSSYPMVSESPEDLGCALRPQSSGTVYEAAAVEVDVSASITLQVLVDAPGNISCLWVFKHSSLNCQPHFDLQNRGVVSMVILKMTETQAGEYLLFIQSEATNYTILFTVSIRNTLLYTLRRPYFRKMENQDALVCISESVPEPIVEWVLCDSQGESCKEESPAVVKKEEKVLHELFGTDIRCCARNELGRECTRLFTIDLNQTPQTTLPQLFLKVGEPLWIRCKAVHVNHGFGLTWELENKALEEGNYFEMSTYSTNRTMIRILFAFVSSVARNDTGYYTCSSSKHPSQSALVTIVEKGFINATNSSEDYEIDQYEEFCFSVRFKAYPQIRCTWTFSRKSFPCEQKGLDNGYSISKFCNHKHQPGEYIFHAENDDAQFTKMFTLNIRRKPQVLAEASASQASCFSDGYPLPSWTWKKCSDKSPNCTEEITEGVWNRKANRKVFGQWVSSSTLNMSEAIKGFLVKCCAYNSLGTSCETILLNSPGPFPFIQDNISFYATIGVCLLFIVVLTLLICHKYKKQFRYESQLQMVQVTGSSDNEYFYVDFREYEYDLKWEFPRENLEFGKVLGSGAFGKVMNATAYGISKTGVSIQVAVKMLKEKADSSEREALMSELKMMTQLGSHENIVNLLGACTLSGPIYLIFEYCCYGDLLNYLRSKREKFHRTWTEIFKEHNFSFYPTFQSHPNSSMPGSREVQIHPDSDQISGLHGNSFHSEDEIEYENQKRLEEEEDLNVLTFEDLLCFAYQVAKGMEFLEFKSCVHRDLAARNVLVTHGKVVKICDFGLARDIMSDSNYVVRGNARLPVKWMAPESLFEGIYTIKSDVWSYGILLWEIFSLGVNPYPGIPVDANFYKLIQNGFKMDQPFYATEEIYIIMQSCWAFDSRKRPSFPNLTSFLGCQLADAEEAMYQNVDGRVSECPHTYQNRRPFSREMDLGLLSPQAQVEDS

[5] = molecular target: Voltage-gated inwardly rectifying potassium channel KCNH2 (Homo sapiens, UniProt Q12809); experiment: Inhibition of human ERG by cell-based electrophysiology assay
Voltage-gated inwardly rectifying potassium channel KCNH2, sequence (Q12809 whole entry): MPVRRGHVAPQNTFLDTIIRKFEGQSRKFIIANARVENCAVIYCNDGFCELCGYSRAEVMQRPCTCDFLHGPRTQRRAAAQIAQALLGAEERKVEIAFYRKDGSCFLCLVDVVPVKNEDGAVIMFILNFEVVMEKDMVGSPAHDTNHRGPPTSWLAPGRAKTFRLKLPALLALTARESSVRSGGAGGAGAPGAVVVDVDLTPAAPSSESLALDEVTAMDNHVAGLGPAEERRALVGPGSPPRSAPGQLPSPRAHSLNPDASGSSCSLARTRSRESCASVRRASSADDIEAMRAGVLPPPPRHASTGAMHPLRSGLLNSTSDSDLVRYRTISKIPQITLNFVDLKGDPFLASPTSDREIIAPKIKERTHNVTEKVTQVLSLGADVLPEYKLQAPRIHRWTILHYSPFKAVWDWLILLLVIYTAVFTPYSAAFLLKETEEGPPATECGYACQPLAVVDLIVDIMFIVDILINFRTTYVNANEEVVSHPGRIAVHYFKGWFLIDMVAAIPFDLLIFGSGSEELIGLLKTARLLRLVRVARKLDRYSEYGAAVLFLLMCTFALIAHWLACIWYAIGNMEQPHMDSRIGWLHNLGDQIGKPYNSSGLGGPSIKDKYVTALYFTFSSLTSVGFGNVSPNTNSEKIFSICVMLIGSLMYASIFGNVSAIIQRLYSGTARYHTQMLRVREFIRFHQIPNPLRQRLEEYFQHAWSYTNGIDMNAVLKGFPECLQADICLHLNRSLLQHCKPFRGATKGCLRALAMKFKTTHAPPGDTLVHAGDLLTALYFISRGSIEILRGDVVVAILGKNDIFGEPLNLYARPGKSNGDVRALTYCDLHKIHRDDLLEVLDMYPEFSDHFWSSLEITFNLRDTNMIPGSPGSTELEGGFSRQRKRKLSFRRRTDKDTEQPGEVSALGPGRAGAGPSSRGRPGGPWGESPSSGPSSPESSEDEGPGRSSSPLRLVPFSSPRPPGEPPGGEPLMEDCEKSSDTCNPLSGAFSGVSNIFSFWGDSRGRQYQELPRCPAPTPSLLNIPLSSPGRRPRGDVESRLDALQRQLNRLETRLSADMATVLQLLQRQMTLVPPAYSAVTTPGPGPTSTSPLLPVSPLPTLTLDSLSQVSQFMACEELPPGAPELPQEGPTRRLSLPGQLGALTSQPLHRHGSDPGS

hERG (KCNH2), sequence (Q12809 whole entry): as above

Row | Compound | metabolised at 0.5 h [1] | GI50 (SW-620) | metabolised at 0.5 h [2] | pIC50 (Aurora kinase A) | inhibition at 10 µM (hERG (KCNH2)) | pKd [3] | pKd [4] | pIC50 [5]
1 | Cc1cc(CN2CCN(c3c(Cl)cnc4[nH]c(-c5cnn(C(C)C)c5)nc34)CC2)no1 | 17% | 2220 nM | 30% | 7.46 | 71% |  |  | 
2 | Cc1nn(C)cc1-c1nc2ncc(Cl)c(N3CCN(Cc4nonc4C)CC3)c2[nH]1 | 54% | 250 nM | 91% | 8.22 | 50% |  |  | 
3 | Cc1cc(CN2CCN(c3c(Cl)cnc4[nH]c(-c5cnn(CC(F)F)c5)nc34)CC2)no1 | 0% | 1600 nM | 12% | 7.35 | 82% |  |  | 
4 | Cc1cc(CN2CCN(c3c(Cl)cnc4nc(-c5cc(C)on5)[nH]c34)CC2)no1 |  | 1150 nM |  | 6.36 |  |  |  | 
5 | Cc1nn(C)cc1-c1nc2ncc(Cl)c(N3CCN(Cc4cnccn4)CC3)c2[nH]1 | 76% | 1090 nM | 99% | 7.57 | 23% |  |  | 
6 | Cc1nn(C)cc1-c1nc2c(N3CCN(Cc4ncon4)CC3)c(Cl)cnc2[nH]1 | 22% |  | 67% |  |  |  |  | 
7 | Cc1cc(CN2CCN(c3c(Cl)cnc4nc(-c5nccn5C)[nH]c34)CC2)no1 |  | 16300 nM |  | 6.25 |  |  |  | 
8 | Cc1nn(C)cc1-c1nc2c(N3CCN(Cc4cncnc4)CC3)c(Cl)cnc2[nH]1 | 50% | 950 nM | 78% | 7.66 | 32% | 7.82 | 8.23 | 
9 | Cc1cc(CN2CCN(c3c(Br)cnc4nc(-c5ccc(N6CCN(C)CC6)cc5)[nH]c34)CC2)no1 | 86% |  | 36% |  | 75% | 8.31 | 8.92 | 
10 | Cc1cc(CN2CCN(c3c(Cl)cnc4[nH]c(-c5ccc(N6CCN(C)CC6)cc5F)nc34)CC2)no1 | 99% | 7500 nM | 65% | 7.06 | 81% |  |  | 
11 | Cc1cc(CN2CCN(c3c(Br)cnc4[nH]c(-c5cncn5C)nc34)CC2)no1 |  | 2180 nM |  | 7.82 |  | 7.21 | 7.85 | 
12 | Cc1cc(CN2CCN(c3c(Cl)cnc4nc(-c5cccc(CN6CCOCC6)c5)[nH]c34)CC2)no1 | 71% | 113 nM | 69% | 7.33 | 15% |  |  | 
13 | Cc1cc(CN2CCN(c3c(Cl)cnc4[nH]c(-c5cccc(N6CCN(C)CC6)c5)nc34)CC2)no1 | 24% | 667 nM | 40% | 7.59 |  | 7.59 | 8.27 | 5.02
14 | Cc1cc(CN2CCN(c3c(Cl)cnc4nc(-c5cccc(CN(C)C)c5)[nH]c34)CC2)no1 | 36% | 840 nM | 29% | 7.27 | 85% |  |  | 
15 | Cc1cc(CN2CCN(c3c(Cl)cnc4nc(-c5ccc(N6CCN(C)CC6)c(F)c5)[nH]c34)CC2)no1 | 68% | 380 nM | 20% | 7.96 | 37% |  |  | 
16 | COCCN1CCN(c2ccc(-c3nc4ncc(Br)c(N5CCN(Cc6cc(C)on6)CC5)c4[nH]3)cc2)CC1 | 69% | 1000 nM | 66% | 7.92 | 54% |  |  | 

Row | Compound | metabolised at 0.5 h [1] | GI50 (SW-620) | metabolised at 0.5 h [2] | pIC50 (Aurora kinase A) | inhibition at 10 µM (hERG (KCNH2)) | pKd [3] | pKd [4] | pIC50 [5]
17 | Cc1cc(CN2CCN(c3c(Br)cnc4nc(-c5csnn5)[nH]c34)CC2)no1 |  | 20000 nM |  | 6.22 |  |  |  | 
18 | Cc1cc(CN2CCN(c3c(Cl)cnc4nc(-c5ccn(C)n5)[nH]c34)CC2)no1 |  | 2600 nM |  | 6.93 |  |  |  | 
19 | Cc1cc(CN2CCN(c3c(Cl)cnc4[nH]c(-c5ccoc5)nc34)CC2)no1 |  | 6500 nM |  | 7.17 |  |  |  | 
20 | Cc1cc(CN2CCN(c3c(Cl)cnc4nc(-c5ccc(N6CCN(C)CC6)cc5)[nH]c34)CC2)no1 | 89% | 570 nM | 25% |  |  |  |  | 
21 | CCn1cc(-c2nc3ncc(Cl)c(N4CCN(Cc5cc(C)on5)CC4)c3[nH]2)cn1 | 22% | 2180 nM | 16% | 7.39 | 51% |  |  | 
22 | Cc1nn(C)cc1-c1nc2c(N3CCN(Cc4ncn(C)n4)CC3)c(Cl)cnc2[nH]1 | 24% | 3140 nM | 97% | 7.03 | 14% |  |  | 
23 | Cc1nc(CN2CCN(c3c(Cl)cnc4[nH]c(-c5cn(C)nc5C)nc34)CC2)no1 | 20% |  | 58% |  |  |  |  | 
24 | Cc1cc(CN2CCN(c3c(Cl)cnc4[nH]c(-c5cccc(OCCN(C)C)c5)nc34)CC2)no1 | 18% | 850 nM | 23% | 6.89 | 88% |  |  | 
25 | CC(=O)N1CCN(c2ccc(-c3nc4ncc(Br)c(N5CCN(Cc6cc(C)on6)CC5)c4[nH]3)cc2)CC1 | 94% | 758 nM | 25% | 8.05 | 92% |  |  | 
26 | Cc1cc(CN2CCN(c3c(Br)cnc4[nH]c(-c5ccc(N6CCOCC6)cc5)nc34)CC2)no1 | 99% | 860 nM | 50% | 8.15 |  |  |  | 
27 | Cc1cc(CN2CCN(c3c(Cl)cnc4[nH]c(-c5cn(C)nc5C5CC5)nc34)CC2)no1 | 64% |  | 80% | 8.40 |  |  |  | 
28 | Cc1cc(CN2CCN(c3c(Cl)cnc4nc(-c5ccnn5C)[nH]c34)CC2)no1 |  | 3190 nM |  | 6.83 |  |  |  | 
29 | CCN1CCN(c2ccc(-c3nc4c(N5CCN(Cc6cc(C)on6)CC5)c(Cl)cnc4[nH]3)cc2)CC1 | 72% | 461 nM | 37% | 8.22 | 68% |  |  | 
30 | Cc1cc(CN2CCN(c3c(Cl)cnc4[nH]c(-c5cn(C)nc5C)nc34)CC2)no1 | 38% | 597 nM | 48% | 7.89 |  | 8.00 | 8.62 | 5.20
31 | Cc1cc(CN2CCN(c3c(Cl)cnc4[nH]c(-c5cnn(C)c5)nc34)CC2)no1 |  | 1800 nM |  | 7.35 |  | 7.18 | 7.92 | 
32 | Cc1cc(CN2CCN(c3c(Br)cnc4nc(-c5nc(C)oc5C)[nH]c34)CC2)no1 |  | 4570 nM |  | 5.66 |  |  |  | 
